# PHOSPHO1 block: PubChem AID 1565. inhibition, % at 13.3 µM. recombinant PHOSPHO1, absorbance phosphatase assay. 290,000 compounds, 1.1% hits. Phosphoethanolamine/phosphocholine phosphatase (Homo sapiens), Q8TCT1; in the data active means inhibition above about 60%
# Target sequence (Q8TCT1 whole entry, looked up): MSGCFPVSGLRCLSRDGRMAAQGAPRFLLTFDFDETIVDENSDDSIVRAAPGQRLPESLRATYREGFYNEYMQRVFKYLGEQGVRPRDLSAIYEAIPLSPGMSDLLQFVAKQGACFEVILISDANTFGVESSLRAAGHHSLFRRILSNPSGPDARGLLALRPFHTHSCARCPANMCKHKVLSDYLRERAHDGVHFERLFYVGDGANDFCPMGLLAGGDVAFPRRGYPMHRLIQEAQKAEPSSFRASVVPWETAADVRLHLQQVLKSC
# ARFGAP1 inhibitor: inhibitors of rat ARFGAP1 GAP activity, primary screen, biochemical, fluorescence polarization, GDP tracer; Arfgap1-stimulated ARF1 GTP hydrolysis, GDP FP detection; 360,000 compounds, 0.26% hits; ADP-ribosylation factor GTPase-activating protein 1 (Rattus norvegicus), Q62848; inhibition, % at 16.5 µM; AID 651572, 2012;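 active means inhibition above a per-plate limit, mean inhibition of low control wells plus 3 SD, cut at about 25% in these data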;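 further: 0% = DMSO wells with enzyme and 100% = wells lacking Arfgap1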
# Target sequence (Q62848 1-136 limits assumed): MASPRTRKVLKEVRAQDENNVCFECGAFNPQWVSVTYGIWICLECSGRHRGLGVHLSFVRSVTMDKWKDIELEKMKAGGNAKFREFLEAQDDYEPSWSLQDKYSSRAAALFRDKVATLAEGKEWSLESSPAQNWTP
#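 system = rat Arfgap1 catalytic domain, aa 1-136 | technique = FP, GDP Alexa 633 tracer displaced from anti-GDP antibody, 620/688 nm | compound = one concentration, 16.5 µM, DMSO 1.26% | medium = HEPES-based buffer, pH 7.5 | timing = compound-enzyme preincubation 20 min, reaction 120 min, detection 60 min, 25 °C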
# IMP-1 inh-1: IMP-1 metallo-beta-lactamase inhibitors, primary screen, biochemical, epi-absorbance readout, Pseudomonas aeruginosa enzyme; metallo-beta-lactamase IMP-1 (Pseudomonas aeruginosa); 290,000 compounds, 0.45% hits; purified IMP-1, nitrocefin hydrolysis, epi-absorbance fluorescence; inhibition, % at 5.6 µM; AID 1556, 2009;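 active means inhibition above the mean plus 3 SD of all compounds in the same screening run, cut at about 4.5% in these data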;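 further: 0% = IMP-1 with DMSO and 100% = DMSO wells lacking enzyme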
#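 System: purified IMP-1; amount: IMP-1 0.2 nM before substrate addition; compound: single dose, 5.6 µM; times: 25 °C, 15 min preincubation, 25 min reaction; signal: Epi-absorbance via hydrolysed-nitrocefin quenching of white-plate fluorescence, 480/530 nm, EDTA stop; benchmarks: DMSO with and without IMP-1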
# VIM-2 inhibitor: VIM-2 metallo-beta-lactamase inhibitors, primary screen, biochemical, epi-absorbance readout, Pseudomonas aeruginosa enzyme; purified VIM-2, nitrocefin hydrolysis, epi-absorbance fluorescence; inhibition, % at 5.6 µM; 290,000 compounds, 0.89% hits; AID 1527, 2009;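 active means inhibition above the mean of all tested compounds plus 3 SD, cutoff set per screening run, cut at about 7.5% in these data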;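 further: red hydrolysis product quenches plate fluorescence so inhibitors raise well fluorescence; 0% = enzyme with DMSO and 100% = DMSO without enzyme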
# Calb FLC: C. albicans growth inhibition with fluconazole, primary screen, CaCi-2 strain, Alamar Blue fluorescence; C. albicans CaCi-2 (fluconazole-resistant clinical isolate) + fluconazole, 48 h; AID 1979, 2009; growth inhibition, % (no concentration beside the values); 300,000 compounds, 0.57% hits;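 active means growth inhibition above about 58% in most replicates, limit read from the data, passing the limit was not always enough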;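 further: all wells also contain fluconazole at 8 µg/ml as a sub-toxic cotreatment; 0% = median of DMSO wells and 100% = median of geldanamycin control wells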
# ASAP1 GAP inh: inhibitors of human ASAP1 ArfGAP activity, primary screen, biochemical, fluorescence polarization | Arf-GAP with SH3 domain, ANK repeat and PH domain-containing protein 1 (Homo sapiens), … | ASAP1-stimulated ARF1 GTP hydrolysis, GDP FP detection | inhibition, % at 16.5 µM | 360,000 compounds, 0.19% hits | AID 624377, 2012; in the data active means inhibition above about 25%;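 further: 0% = vehicle with enzyme and substrate and 100% = no enzyme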
# Target sequence (Q9ULH1 325-724 limits assumed): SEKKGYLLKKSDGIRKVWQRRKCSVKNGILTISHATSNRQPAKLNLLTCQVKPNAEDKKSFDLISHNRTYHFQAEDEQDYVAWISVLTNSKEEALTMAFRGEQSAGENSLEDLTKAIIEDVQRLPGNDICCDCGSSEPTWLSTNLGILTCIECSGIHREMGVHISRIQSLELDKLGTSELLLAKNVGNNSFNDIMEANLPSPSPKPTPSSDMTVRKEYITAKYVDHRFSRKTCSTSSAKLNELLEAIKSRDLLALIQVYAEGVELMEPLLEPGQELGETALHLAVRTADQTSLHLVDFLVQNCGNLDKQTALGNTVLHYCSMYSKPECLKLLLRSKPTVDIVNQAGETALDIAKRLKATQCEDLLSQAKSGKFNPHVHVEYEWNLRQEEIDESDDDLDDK
# IMP-1 inh-2: IMP-1 metallo-beta-lactamase inhibitors, confirmation, selectivity assay for selective VIM-2 inhibitor project, biochemical, epi-absorbance readout, triplicate; shares compounds with VIM-2 inhibitor; purified IMP-1, nitrocefin hydrolysis, epi-absorbance fluorescence; inhibition, % at 5.6 µM; 1,300 tested, under 10 active; call rule not given here;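 further: 0% = enzyme with vehicle and 100% = vehicle without enzyme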
# VIM-2 FRET ctr: VIM-2 inhibitors in FRET format, confirmation, artefact control for selective VIM-2 inhibitor project, biochemical, epi-absorbance artifact exclusion | shares compounds with VIM-2 inhibitor | purified VIM-2, CCF2 FRET substrate hydrolysis | inhibition, % at 5.6 µM | 1,300 compounds, 23% hits | AID 1857, 2009;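 active means inhibition above the mean of all tested compounds plus 3 SD, cut at about 19% in these data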;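 further: 0% = VIM-2 plus DMSO and 100% = no enzyme wells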
# TEM-1 counter: TEM-1 serine beta-lactamase inhibitors, counter-screen for VIM-2 inhibitor project, biochemical, epi-absorbance, HTS; shares compounds with VIM-2 inhibitor; inhibition, % at 5.6 µM; Purified TEM-1, nitrocefin hydrolysis, epi-absorbance fluorescence; AID 1866, 2009; 1,300 compounds, 3% hits;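 active means inhibition above that campaign's mean inhibition plus 3 SD, cut at about 0.46% in these data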;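 further: 0% = TEM-1 with DMSO and 100% = TEM-1 with 100 µM potassium clavulanate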
# VIM-2 confirm 2: VIM-2 metallo-beta-lactamase inhibitors, confirmation, biochemical, epi-absorbance, hits shared with IMP-1 screen; shares compounds with VIM-2 inhibitor; purified VIM-2, nitrocefin hydrolysis; inhibition, % at 5.6 µM; 1,300 compounds, 96% hits;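 active means inhibition of the VIM-2 beta-lactamase enzyme above about 11% from the earlier first-round screen, limit read from the data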;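 further: 0% = VIM-2 with DMSO and 100% = buffer wells without enzyme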
# * marks the source's active call; other numbers are inactive results; . = no result shown. Most compounds without a hit are left out; they make up all but 2.6% or so of the library.
SMILES,PHOSPHO1 block,ARFGAP1 inhibitor,IMP-1 inh-1,VIM-2 inhibitor,Calb FLC,ASAP1 GAP inh,IMP-1 inh-2,VIM-2 FRET ctr,TEM-1 counter,VIM-2 confirm 2
Cc1nc(N2CCCC2)c2ccsc2n1,-4.9,-4.9,3.3,13.8*,6.1,-10.1,-2.2,1.2,-0.3,14.8*
COC(=O)c1cc2c(c3c4cc(OC)ccc4n(S(=O)(=O)c4ccc(OC)cc4)c13)C(=O)N(C1CCCCC1)C2,.,5.1,.,.,.,-11.4,.,.,.,.
COc1ccccc1C(=O)NNC(=O)c1ccc(O)cc1,.,-0.2,.,.,.,-10.6,.,.,.,.
O=C(C1=C(O)C(=O)N(Cc2cccnc2)C1c1ccccn1)c1cccs1 (configuration not stated),37.8,6.2,-3.7,16.2*,-5.3,-1.7,-3.4,40.7*,-4.7,32.2*
Cc1cc(OCC(=O)N2CCC[C@@H]2C(=O)O)c2c(C)c(C)c(=O)oc2c1,34.3,4.1,-2.8,26.9*,-2.4,14.2,-2.9,50.7*,-5.2,32.6*
N#Cc1ccc(C(=O)NCC2CCN(C(=O)C(=O)c3cccs3)CC2)cc1,.,-8.2,.,.,.,-2.3,.,.,.,.
COc1ccccc1-c1cccc2c3c([nH]c12)[C@@H]1C[C@H]2[C@@H](C(=O)N1CC3)[C@H](C)ON2C,.,-10.3,.,.,.,0.6,.,.,.,.
COC(=O)c1cc2c(c3c4cc(OC)ccc4n(S(=O)(=O)c4ccc(OC)cc4)c13)C(=O)N(Cc1ccccc1OC)C2,.,-1.8,.,.,.,6.3,.,.,.,.
COc1cc(CNCCNCC(C)O)ccc1OCc1ccc(Cl)nc1 (configuration not stated),-7.4,4.3,-2.9,38.5*,-10.3,-2.0,-3.5,-2.5,-4.4,32.1*
C/C(=N\NC(=S)NC(C)C)c1ccc(-n2ccnc2)cc1,28.6,3.1,-1.5,77.3*,0.0,5.4,-1.7,-11.5,-7.4,86.4*
CCCCCNC(=O)C(c1cccc2ccccc12)n1c(=O)c(-c2cc3ccccc3[nH]2)nc2ccccc21 (configuration not stated),.,10.3,.,.,.,10.8,.,.,.,.
Cc1nc2ccc(NC(=O)N3CCSCC3)cc2nc1C,-22.8,9.9,-3.6,16.2*,-12.7,1.3,-2.8,3.4,-6.2,4.4
C(=N\Nc1ncnc2sc3c(c12)CCC3)/c1ccncc1,37.0,7.4,-4.8,34.0*,14.8,-3.5,-1.7,-6.4,-3.8,52.8*
COc1cnc(-c2ccccn2)nc1Oc1cccc(C(F)(F)F)c1,43.7,1.7,-5.0,45.5*,6.6,14.5,-5.0,-28.9,-4.9,59.7*
O=C(O)c1cc2ccc3ccccc3c2[nH]1,2.7,3.9,0.5,13.7*,30.7,-0.5,-3.4,18.4*,-4.3,15.7*
O=C(CSc1nnc(NC(=O)c2c(F)cccc2F)s1)NCC1CCCO1 (configuration not stated),.,-8.2,.,.,4.0,2.4,.,.,.,.
CC(=O)c1cccc(-c2ccnc3c2CC(C(=O)Nc2ccc(F)c(Cl)c2)O3)c1 (configuration not stated),.,4.8,.,.,.,-4.8,.,.,.,.
Cc1cccn2c(=O)c3cc(C(=O)NCc4cccnc4)c(=N)n(C(C)C)c3nc12,31.2,2.9,-1.1,20.5*,5.3,3.3,-3.3,-85.7,-6.0,31.0*
N#CCSc1nc2cc(C(=O)N3CCC(C(N)=O)CC3)ccc2c2nc3ccccc3n12,9.1,.,-1.2,24.3*,8.2,.,-2.3,1.2,-3.7,40.0*
COc1ccccc1Nc1nc(NCCCN(C)C)nc(N)c1[N+](=O)[O-],27.7,-2.1,-4.8,26.8*,-22.1,0.5,-2.5,2.9,-6.9,44.1*
CCOC(=O)N1CCN(C(=O)C[C@H]2C[C@@]3(C(=O)OC)C(=C[C@H](C(C)(C)C)O[C@@H]3C)N(CCC3=CCCCC3)C2=O)CC1,.,-11.2,.,.,.,9.8,.,.,.,.
CC(=O)Nc1cccc(Oc2nc(C(F)(F)F)nc3ccccc23)c1,36.2,-2.6,-3.6,14.3*,0.2,-16.8,-3.4,-1.2,-6.8,26.1*
O=C1NC[C@H](CCCCN2C[C@H](Cc3ccccc3)N(Cc3ccccc3)C(=O)C2=O)N(CCc2ccccc2)C1=O,.,3.7,.,.,.,-3.9,.,.,.,.
Cc1ccc(OCC(=O)Nc2sc3c(c2C#N)CC(C)(C)NC3(C)C)cc1,40.7,3.7,-2.8,-3.1,-0.9,-11.8,.,.,.,.
NC(N)=Nc1nc(-c2ccccc2)c2ccccc2n1,-12.8,4.0,-2.9,13.5*,19.0,6.6,-3.2,-6.0,-3.5,27.4*
SMILES,PHOSPHO1 block,ARFGAP1 inhibitor,IMP-1 inh-1,VIM-2 inhibitor,Calb FLC,ASAP1 GAP inh,IMP-1 inh-2,VIM-2 FRET ctr,TEM-1 counter,VIM-2 confirm 2
Clc1ccc(-c2csc(=Nc3cccnc3)n2CCCn2ccnc2)cc1Cl,-9.0,7.2,-0.7,29.6*,2.0,3.5,-3.1,-28.4,-8.4,35.2*
S=C(Nc1cccnc1)N1CCc2ccccc21,-10.9,-15.5,-2.2,-0.6,0.5,-4.9,.,.,.,.
COc1cccc(C2CC3(CC(C)(C)NC(=S)N3)Oc3cc(O)ccc32)c1 (configuration not stated),-4.5,15.8,-2.0,-3.0,11.1,3.3,.,.,.,.
O=c1[nH]c(SCc2n[nH]c(=S)n2-c2ccccc2)nc2sc3c(c12)CCC3,84.8*,-5.2,-2.4,20.9*,3.4,-11.4,-3.2,45.1*,-9.4,29.2*
COc1cc(OC)c(-c2nn3c(-c4ccco4)nnc3s2)cc1OC,19.4,8.5,4.0,35.8*,.,11.5,-2.4,-4.9,-3.8,42.1*
Oc1ccccc1C=NC(N=Cc1ccccc1O)c1ccccc1O (configuration not stated),.,12.8,.,.,.,17.8,.,.,.,.
OC1=C(O)c2nc3cc(C(F)(F)F)ccc3nc21,18.8,4.8,1.3,16.7*,-5.0,7.5,-3.6,-1.0,-6.3,2.4

# Bioassay records (PubChem BioAssay)
